From PMC12667952 (bioRxiv, 2025)
Where a chain is given by its changes, count along the chain named. pIC50: −log10 of the molar value. “Also recorded” adds a separate entry of the source. Read-outs that look alike come from different tables or passages of the source.

Columns and labels:
mice = assay: Side effect scoring; format: in vivo, mouse
How it was run: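 Adverse events, including sedation, recorded at each time point as mice were placed in the testing apparatus after i.p. dosing. Each scored 0–3 (none, mild, moderate, severe), and scores averaged per treatment group.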

PSNL mice = assay: Mechanical allodynia; format: in vivo, mouse; conditions: 50 mg/kg i.p., 90 mins
adenosine receptors = assay: Cerep panel off-target selectivity screen, adenosine receptors; format: binding; conditions: 1 × 10^-5 M
naïve mice = assay: Accelerating rotarod, motor coordination in naïve mice; format: in vivo, mouse
How it was run: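 Naïve mice trained for 3 days on an accelerating rotarod with large cylinders (3 sessions/day at 30-min intervals, 5 min acclimatisation each day), speed rising from 4 to 20 rpm over 180 s. Test compound given i.p. in 5% Solutol in PBS. Tested at t = 0 and 30, 60, 90, 120 and 180 min post-dose. Performance normalised to % baseline.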

C57BL/6J mice = assay: Conditioned place preference; format: in vivo, mouse; conditions: 50 and 150 mg/kg, i.p.
hGlyT2^W215F = target: T1, hGlyT2^W215F (Homo sapiens, UniProt Q9Y345, W215F); format: cell-based
T1 sequence (Q9Y345 1-797 W215F): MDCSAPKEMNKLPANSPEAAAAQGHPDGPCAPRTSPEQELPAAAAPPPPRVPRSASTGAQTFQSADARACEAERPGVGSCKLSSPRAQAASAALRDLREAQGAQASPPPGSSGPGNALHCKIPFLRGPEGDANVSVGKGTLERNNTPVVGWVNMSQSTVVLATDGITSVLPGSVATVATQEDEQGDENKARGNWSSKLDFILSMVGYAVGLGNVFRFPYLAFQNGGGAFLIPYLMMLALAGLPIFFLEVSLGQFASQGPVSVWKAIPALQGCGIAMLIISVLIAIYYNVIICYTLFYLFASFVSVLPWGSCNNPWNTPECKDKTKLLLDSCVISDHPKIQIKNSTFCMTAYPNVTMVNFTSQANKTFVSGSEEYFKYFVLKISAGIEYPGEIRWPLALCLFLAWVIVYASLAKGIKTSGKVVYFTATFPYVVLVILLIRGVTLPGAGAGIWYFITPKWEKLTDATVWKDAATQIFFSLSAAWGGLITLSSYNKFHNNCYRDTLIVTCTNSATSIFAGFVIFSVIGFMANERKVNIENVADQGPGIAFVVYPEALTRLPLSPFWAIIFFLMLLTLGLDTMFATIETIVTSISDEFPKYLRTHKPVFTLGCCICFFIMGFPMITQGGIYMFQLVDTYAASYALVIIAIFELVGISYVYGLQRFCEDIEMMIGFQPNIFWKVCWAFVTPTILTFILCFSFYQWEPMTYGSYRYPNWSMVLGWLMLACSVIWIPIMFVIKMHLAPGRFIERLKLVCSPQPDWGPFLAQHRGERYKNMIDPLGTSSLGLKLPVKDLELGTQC

hGlyT2^WT [1] = target: T2, hGlyT2^WT (Homo sapiens, UniProt Q9Y345); format: cell-based
T2 sequence (Q9Y345 1-797): T1 sequence (Q9Y345 1-797 W215F) with F215W

hGlyT2^WT [2] = target: T2, hGlyT2^WT; format: cell-based; conditions: glycine concentration-dependent currents with co-applied inhibitor

Q: Which Sedation (mice; 250 mg/kg (maximal dose)) does the source give for `CN(C)C1(CNC(=O)c2ccc3c(c2)CCN3C(=O)c2ccccc2)CCOCC1` [RPI-GLYT2–82, 1-benzoyl-N-((4-(dimethylamino)tetrahydro-2H-pyran-4-yl)methyl)indoline-5-carboxamide] here?
A: transient sedation

Q: What about the “Time to full recovery from sedation” value (mice; 250 mg/kg i.p.) of the same compound?
A: ≤ 90 min

Q: What about the “Peak reduction of response rate to von Frey stimulus” value (PSNL mice) of the same compound?
A: 22.5%

Q: What about the “Activity at adenosine receptors” value (adenosine receptors) of the same compound?
A: inactive

Q: What about the “Adverse neuromotor effects or muscle weakness (rotarod, grip strength, sedation)” value (naïve mice; 50 mg/kg analgesic dose) of the same compound?
A: not associated with adverse neuromotor effects or muscle weakness

Q: And the Rotarod performance (naïve mice; 250 mg/kg)?
A: transient reduction in rotarod performance

Q: And the “Initial reduction in baseline rotarod performance” value (naïve mice; 250 mg/kg i.p., restored over the 90-minute time course)?
A: 61%

Q: And the “Preference for the paired chamber” value (C57BL/6J mice)?
A: did not increase preference; also recorded: no significant preference

Q: What about the pIC50 (hGlyT2^W215F) of the same compound?
A: < 5.00

Q: What about the pIC50 (hGlyT2^WT [1]) of the same compound?
A: 6.26

Q: And the pIC50 (hGlyT2^WT [1]; IC50, inhibition of glycine transport currents, hGlyT2^WT, Xenopus oocytes, currents generated by EC50 (30 μM) glycine, n = 5)?
A: 6.26

Q: What about the Mechanism of inhibition (hGlyT2^WT [2]) of the same compound?
A: non-competitive inhibitor
